# Test results reported in article PMC10330157 (Clinical cancer research : an official journal of the …, 2023).
# Entries after “also recorded” stand apart in the source; their conditions may differ.
# Experiments:
# [1] = Phase 1 first-in-human trial: safety and tolerability; format: in vivo
# Summary of the method: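 In an open-label, non-randomized dose escalation, the test compound was given orally once daily for 28-day cycles at 20–1,200 mg. Cohorts started as single patients, with intrapatient escalation allowed. The primary endpoints were DLT and MTD. Patients were hospitalized during ramp-up, with oral antihyperuricemic agents and hydration ≥ 72 h before the first dose plus IV hydration. AEs were counted once per patient. The safety population was all patients receiving ≥ 1 dose, analysed descriptively.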
# patients with CLL/SLL = experiment: Absolute lymphocyte count; format: in vivo, human; settings: for Mean decrease in ALC: 23 patients with CLL/SLL
# Summary of the method: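 Adults with R/R CLL/SLL took the test compound orally once daily in 28-day cycles. ALC was tracked from ramp-up D1 to C1D1 and to C2D1. A subset with baseline mean ALC > 25 × 10³/μL was evaluated separately.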
# [2] = Clinical plasma pharmacokinetics; format: in vivo, human
# Summary of the method: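 Oral test compound was given once daily at doses of 20 to 1,200 mg. Plasma levels were measured by LC-MS/MS (LLOQ 5 ng/mL). Cmax, AUC0-24h and accumulation ratio came from noncompartmental analysis.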
# [3] = tested on: patients with relapsed or refractory CLL/SLL; experiment: Phase 1 trial: antitumor response in patients with R/R CLL/SLL; format: in vivo, human
# Summary of the method: (§1)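 Patients took the oral test compound once daily in 28-day cycles. Disease was assessed at baseline and then every 8 weeks from Cycle 3, using disease-specific scans, bone marrow biopsy/aspirate and hematologic and biochemical labs. MRD was checked in peripheral blood in patients reaching CR. ORR was reported with 95% CI, and missing data were not imputed.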
# [4] = tested on: patients with other hematologic malignancies (NHL, MM, myeloid malignancy, HCL, Castleman disease); experiment: Phase 1 trial: antitumor response in patients without CLL/SLL; format: in vivo, human
# Summary of the method: as §1
# [5] = cited from earlier work
# [6] = single oral administration, 50 mg, 1 subject
# [7] = single oral administration, 100 mg, 1 subject
# [8] = single oral administration, 200 mg, 2 subjects, Mean ± SD
# [9] = single oral administration, 400 mg, 8 subjects, Mean ± SD
# [10] = single oral administration, 600 mg, 7 subjects, Mean ± SD
# [11] = single oral administration, 800 mg, 7 subjects, Mean ± SD
# [12] = single oral administration, 1,000 mg, 6 subjects, Mean ± SD
# [13] = single oral administration, 1,200 mg, 6 subjects, Mean ± SD
# [14] = Castleman disease, evaluable n = 1
# [15] = Myeloid malignancy (AML, MDS), evaluable n = 2
# [16] = Non-CLL/SLL overall, evaluable n = 28
compound,measurement,setting,value
O=C(NS(=O)(=O)c1ccc(NC[C@H]2COCCO2)c([N+](=O)[O-])c1)c1ccc(N2CCN(CC3=C(c4ccc(Cl)cc4)CC4(CCC4)CC3)CC2)cc1Oc1cnc2[nH]ccc2c1 [lisaftoclax],"Grade 3 or 4 treatment-emergent increased lipase, patients",[1]; 23 patients with CLL/SLL,13.0%
same,"Grade 3 or 4 treatment-emergent neutropenia, patients",[1]; 23 patients with CLL/SLL,26.1%
same,"Treatment-related neutropenia, patients",[1]; 23 patients with CLL/SLL,26.1%
same,"Anemia, treatment-emergent adverse event","[1]; N = 52, Grade 3/4",5 (9.6) no. (%)
same,"Constipation, treatment-emergent adverse event","[1]; N = 52, Grade 3/4",1 (1.9) no. (%)
same,"Diarrhea, treatment-emergent adverse event","[1]; N = 52, Grade 3/4",1 (1.9) no. (%)
same,"Fatigue, treatment-emergent adverse event","[1]; N = 52, Grade 3/4",1 (1.9) no. (%)
same,"Headache, treatment-emergent adverse event","[1]; N = 52, Grade 3/4",2 (3.8) no. (%)
same,"Hypokalemia, treatment-emergent adverse event","[1]; N = 52, Grade 3/4",1 (1.9) no. (%)
same,"Nausea, treatment-emergent adverse event","[1]; N = 52, Grade 3/4",2 (3.8) no. (%)
same,"Neutropenia, treatment-emergent adverse event","[1]; N = 52, Grade 3/4",11 (21.2) no. (%)
same,"Peripheral edema, treatment-emergent adverse event","[1]; N = 52, Grade 3/4",2 (3.8) no. (%)
same,"Thrombocytopenia, treatment-emergent adverse event","[1]; N = 52, Grade 3/4",7 (13.5) no. (%)
same,"Anemia, treatment-emergent adverse event","[1]; N = 52, any grade",15 (28.8) no. (%)
same,"Arthralgia, treatment-emergent adverse event","[1]; N = 52, any grade",8 (15.4) no. (%)
same,"Constipation, treatment-emergent adverse event","[1]; N = 52, any grade",13 (25.0) no. (%)
same,"Diarrhea, treatment-emergent adverse event","[1]; N = 52, any grade",25 (48.1) no. (%)
same,"Fatigue, treatment-emergent adverse event","[1]; N = 52, any grade",18 (34.6) no. (%)
same,"Headache, treatment-emergent adverse event","[1]; N = 52, any grade",11 (21.2) no. (%)
same,"Hypokalemia, treatment-emergent adverse event","[1]; N = 52, any grade",9 (17.3) no. (%)
same,"Nausea, treatment-emergent adverse event","[1]; N = 52, any grade",16 (30.8) no. (%)
same,"Neutropenia, treatment-emergent adverse event","[1]; N = 52, any grade",14 (26.9) no. (%)
same,"Peripheral edema, treatment-emergent adverse event","[1]; N = 52, any grade",9 (17.3) no. (%)
same,"Thrombocytopenia, treatment-emergent adverse event","[1]; N = 52, any grade",15 (28.8) no. (%)
same,"Vomiting, treatment-emergent adverse event","[1]; N = 52, any grade",12 (23.1) no. (%)
same,"Tumor lysis syndrome (TLS), clinical or laboratory","[1]; daily dose ramp-up, doses up to 1,200 mg",no evidence of tumor lysis syndrome; also recorded: no evidence of clinical or laboratory TLS; also recorded: no patient with CLL/SLL in this study has experienced TLS; also recorded: no clinical or laboratory evidence of TLS
same,Dose-limiting toxicity (DLT),"[1]; doses of up to 1,200 mg",not reached; also recorded: no dose-limiting toxicities
same,Changes in platelet counts,[1]; in contrast to navitoclax,did not elicit clinically significant changes in platelet counts
same,"Neutropenic sequelae, such as fever and infection",[1]; in vivo,not observed
same,Maximum tolerated dose (MTD),"[1]; oral once daily, 20 mg to 1,200 mg, 52 patients",not reached
same,Median time to 50% ALC reduction,patients with CLL/SLL; 5 patients with higher risk of TLS,"3 (range, 2-4) days"
same,Mean decrease in ALC,patients with CLL/SLL; from ramp-up D1 to C1D1,69.4%
same,Mean decrease in ALC,patients with CLL/SLL; from ramp-up Day 1 to C2D1 (completion of first cycle),92.8%
same,Steady-state mean (CV%) AUC0-24h,[2]; 400 mg,"10,130 (40%) ng•h/mL"
same,Steady-state mean (CV%) Cmax,[2]; 400 mg,981 (43%) ng/mL
same,Accumulation ratio,[2]; multiple oral daily dosing,approximately 1
same,AUC0-24,[2]; [6],261 ng·h/mL
same,Cmax,[2]; [6],39.1 ng/mL
same,T1/2,[2]; [6],2.84 h
same,Tmax,[2]; [6],3 h
same,AUC0-24,[2]; [7],1800 ng·h/mL
same,Cmax,[2]; [7],229 ng/mL
same,T1/2,[2]; [7],3.85 h
same,Tmax,[2]; [7],6 h
same,AUC0-24,[2]; [8],2410 ± 370 ng·h/mL
same,Cmax,[2]; [8],294 ± 4 ng/mL
same,T1/2,[2]; [8],3.84 ± 0.16 h
same,Tmax,"[2]; single oral administration, 200 mg, 2 subjects, Median (range)",4 (4~4) h
same,AUC0-24,[2]; [9],6850 ± 2910 ng·h/mL
same,Cmax,[2]; [9],822 ± 334 ng/mL
same,T1/2,[2]; [9],4.43 ± 0.57 h
same,Tmax,"[2]; single oral administration, 400 mg, 8 subjects, Median (range)",6 (4~8) h
same,AUC0-24,[2]; [10],7810 ± 2840 ng·h/mL
same,Cmax,[2]; [10],761 ± 298 ng/mL
same,T1/2,[2]; [10],4.68 ± 1.03 h
same,Tmax,"[2]; single oral administration, 600 mg, 7 subjects, Median (range)",6 (4~8) h
same,AUC0-24,[2]; [11],7250 ± 2240 ng·h/mL
same,Cmax,[2]; [11],982 ± 384 ng/mL
same,T1/2,[2]; [11],4.34 ± 0.53 h
same,Tmax,"[2]; single oral administration, 800 mg, 7 subjects, Median (range)",4 (4~6) h
same,AUC0-24,[2]; [12],18300 ± 13100 ng·h/mL
same,Cmax,[2]; [12],1690 ± 1220 ng/mL
same,T1/2,[2]; [12],6.10 ± 1.52 h
same,Tmax,"[2]; single oral administration, 1,000 mg, 6 subjects, Median (range)",8 (6~8) h
same,AUC0-24,[2]; [13],12300 ± 4820 ng·h/mL
same,Cmax,[2]; [13],1200 ± 480 ng/mL
same,T1/2,[2]; [13],4.86 ± 1.01 h
same,Tmax,"[2]; single oral administration, 1,200 mg, 6 subjects, Median (range)",6 (3~8) h
same,ORR in patients with BTKi-intolerant disease,[3]; 4 out of 5 evaluable patients,80.0%
same,Best response MR,"[3]; CLL/SLL, evaluable n = 22",0 (0) no. (%)
same,Best response PD,"[3]; CLL/SLL, evaluable n = 22",0 (0) no. (%)
same,Best response PR,"[3]; CLL/SLL, evaluable n = 22",14 (63.6) no. (%)
same,Best response SD,"[3]; CLL/SLL, evaluable n = 22",8 (36.4) no. (%)
same,ORR,"[3]; CLL/SLL, evaluable n = 22",14 (63.6) no. (%)
same,PR (ORR) in patients with del(17p)/TP53 mutation,"[3]; CLL/SLL, 2/3",66.7%
same,PR in patients with IGHV unmutated,"[3]; CLL/SLL, 8/10",80.0%
same,Patients with ≥ 70% reductions in nodal and/or splenic size,"[3]; CLL/SLL, 9 of 21 patients",42.9%
same,Patients achieving PR among 4 patients who relapsed to prior BTKi,[3]; after 2 cycles of treatment,1 patient
same,Complete response (CR),[3]; all patients,No patient experienced a CR
same,Median time to response,[3]; patients with R/R CLL/SLL,"2 (range, 2-8) cycles"
same,"Clinical benefit, patients",[4]; 28 evaluable patients without CLL/SLL,50.0%
same,Best response MR,[4]; [14],0 (0) no. (%)
same,Best response PD,[4]; [14],0 (0) no. (%)
same,Best response PR,[4]; [14],0 (0) no. (%)
same,Best response SD,[4]; [14],1 (100.0) no. (%)
same,Clinical benefit rate,[4]; [14],1 (100.0) no. (%)
same,ORR,[4]; [14],0 (0) no. (%)
same,Best response MR,"[4]; HCL, evaluable n = 1",0 (0) no. (%)
same,Best response PD,"[4]; HCL, evaluable n = 1",0 (0) no. (%)
same,Best response PR,"[4]; HCL, evaluable n = 1",0 (0) no. (%)
same,Best response SD,"[4]; HCL, evaluable n = 1",1 (100.0) no. (%)
same,Clinical benefit rate,"[4]; HCL, evaluable n = 1",1 (100.0) no. (%)
same,ORR,"[4]; HCL, evaluable n = 1",0 (0) no. (%)
same,Best response PD,"[4]; MM, evaluable n = 11",7 (63.6) no. (%)
same,Best response SD,"[4]; MM, evaluable n = 11",2 (18.2) no. (%)
same,Clinical benefit rate,"[4]; MM, evaluable n = 11",4 (36.4) no. (%)
same,ORR,"[4]; MM, evaluable n = 11",1 (9.1) no. (%)
same,Best response MR,[4]; [15],0 (0) no. (%)
same,Best response PD,[4]; [15],2 (100.0) no. (%)
same,Best response PR,[4]; [15],0 (0) no. (%)
same,Best response SD,[4]; [15],0 (0) no. (%)
same,Clinical benefit rate,[4]; [15],0 (0) no. (%)
same,ORR,[4]; [15],0 (0) no. (%)
same,Best response PD,"[4]; NHL, evaluable n = 13",5 (38.5) no. (%)
same,Best response PR,"[4]; NHL, evaluable n = 13",0 (0) no. (%)
same,Best response SD,"[4]; NHL, evaluable n = 13",7 (53.8) no. (%)
same,Clinical benefit rate,"[4]; NHL, evaluable n = 13",8 (61.5) no. (%)
same,ORR,"[4]; NHL, evaluable n = 13",0 (0) no. (%)
same,Best response MR,[4]; [16],2 (7.1) no. (%)
same,Best response PD,[4]; [16],14 (50.0) no. (%)
same,Best response PR,[4]; [16],1 (3.6) no. (%)
same,Best response SD,[4]; [16],11 (39.3) no. (%)
same,Clinical benefit rate,[4]; [16],14 (50.0) no. (%)
same,ORR,[4]; [16],1 (3.6) no. (%)
CC1(C)CCC(CN2CCN(c3ccc(C(=O)NS(=O)(=O)c4ccc(NCC5CCOCC5)c([N+](=O)[O-])c4)c(Oc4cnc5[nH]ccc5c4)c3)CC2)=C(c2ccc(Cl)cc2)C1 [venetoclax],Patients with grade 3/4 neutropenia who may require G-CSF support or dose reductions,[5],~ 75%
same,Recipients experiencing infection,[5],72%
same,"Grade ≥ 2 diarrhea, recipients",[5]; real-world-evidence studies,up to 18%
same,"Grade ≥ 3 neutropenia, recipients",[5]; real-world-evidence studies,up to 47%
same,"Grade ≥ 3 neutropenic fever, recipients",[5]; real-world-evidence studies,up to 13%
same,"Grade ≥ 3 thrombocytopenia, recipients",[5]; real-world-evidence studies,up to 36%
same,"TLS, recipients",[5]; real-world-evidence studies,up to 13.4%
